Screening data deposited in PubChem BioAssay by several laboratories.
Rev-RRE block: HIV Rev-RRE protein-RNA interaction inhibition. P05866. Rev peptide-RRE RNA binding, FRET. inhibition, % at 8 µM. actives 0.79% (n = 97,000). AID 704;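 active = inhibition above the screen-wide mean plus 3 SD, cut at about 35% in these data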;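 also: 0% = median DMSO wells and 100% = median Neomycin B control wells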
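Test system – labelled RRE RNA duplex and labelled Rev peptide · Reagent – labelled Rev peptide · Doses – one concentration, 8 µM nominal · Incubation – 5 + 15 min at 25 °C · Signal – FRET fluorescence readout · Read-out basis – % inhibition of FRET ratio versus controls · Control set – DMSO wells as 0% and neomycin B wells as 100% inhibition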
Plk1 PBD FP: Plk1 (human) PBD binding inhibition; Plk1 PBD phosphopeptide binding, fluorescence polarization; actives 0.13% (n = 97,000); P53350; inhibition, %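 (tested at about 20 µM)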; in the data active = inhibition above about 34%, passing the limit was not always enough
Target sequence (P53350 whole entry, looked up): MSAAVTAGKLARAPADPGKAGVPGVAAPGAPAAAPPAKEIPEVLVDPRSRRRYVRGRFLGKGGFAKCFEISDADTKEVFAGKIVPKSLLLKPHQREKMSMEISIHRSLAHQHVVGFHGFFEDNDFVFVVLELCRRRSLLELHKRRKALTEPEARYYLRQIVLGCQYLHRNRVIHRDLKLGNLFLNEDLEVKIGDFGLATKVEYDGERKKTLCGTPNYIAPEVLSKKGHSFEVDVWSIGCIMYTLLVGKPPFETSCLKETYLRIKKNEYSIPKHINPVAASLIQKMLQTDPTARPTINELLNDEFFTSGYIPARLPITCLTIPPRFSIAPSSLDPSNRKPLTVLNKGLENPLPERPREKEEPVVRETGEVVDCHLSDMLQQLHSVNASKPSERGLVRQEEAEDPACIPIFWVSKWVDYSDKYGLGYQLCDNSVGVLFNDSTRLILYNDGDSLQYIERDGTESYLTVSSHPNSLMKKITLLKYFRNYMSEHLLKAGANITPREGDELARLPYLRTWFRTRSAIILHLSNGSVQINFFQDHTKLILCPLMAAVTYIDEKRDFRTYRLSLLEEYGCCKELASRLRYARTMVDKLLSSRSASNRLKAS
PLK1 inh: PLK1 (human) kinase inhibition. P53350. recombinant PLK1 kinase, TR-FRET peptide phosphorylation. actives 0.53% (n = 97,000). inhibition, % at 10 µM;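 active = inhibition of 50% or more in the single-concentration screen; inactive = inhibition below 50%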;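 also: 0% = DMSO max control and 100% = H-89 dihydrochloride min control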
PostGolgi ctrl: inhibits growth of the yeast control strain. AID 738. actives 5% (n = 98,000). inhibition, % at 10 µM. efflux-deficient yeast background strain, growth absorbance A615, 16 h
PostGolgi yeast: growth inhibition of a yeast mutant, post-Golgi transport screen; inhibition, % at 10 µM; actives 0.9% (n = 98,000); post-Golgi transport phenotypic cell assay;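 also: yeast cells grown in 1536-well plates; yeast grown about 18 h at 30C before absorbance read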
EphB4 ephrin blk: antagonists of human EphB4-ephrin-B2 interaction; P54760; EphB4 LBD / TNYL-RAW-Alexa532 peptide, fluorescence polarization; inhibition, % at 7 µM; actives 0.15% (n = 97,000); AID 720;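 active = inhibition above the screen-wide mean inhibition plus 3 SD, cut at about 15% in these data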;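 also: 0% = DMSO wells and 100% = excess unlabeled TNYL-RAW peptide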
Numbers without * were called inactive; nt = no result given; [ ] = remark or other dose. The list is not random: actives were taken first. Their share in the collection is about 6.4%. Rule as the data show it, unless noted: active = inhibition above about 30%; inactive = the rest.

SMILES	Rev-RRE block	Plk1 PBD FP	PLK1 inh	PostGolgi ctrl	PostGolgi yeast	EphB4 ephrin blk
Cc1sc2ncn(CC(=O)NCCCC(=O)N3CCC4(CC3)OCCO4)c(=O)c2c1C	1	-15	12	36*	-13	2
CN1CCc2nc(N)c(C#N)c(-c3ccccc3)c2C1	46*	2	8	8	10	3
C=CCn1c(O)c(C=Nc2ccc(N(CC)CC)cc2)c(=O)[nH]c1=O	56*	-2	-1	-1	-6	-1
CCCCOP(=O)(CN1CCOCC1)OCCCC	6	8	-8	-5	14	9
CN(C)C(=O)CSc1nnc([C@@H](N)Cc2ccccc2)o1	-2	-6	-7	-7	-8	-11
CCCCN1C(=O)/C(=C/c2ccc(N(C)C)cc2)C(=O)N(Cc2ccco2)C1=O	53*	-1	-12	3	-3	-21
COc1ccccc1-n1c(O)c(C=NCCN2CCNCC2)c(=O)[nH]c1=O	2	8	-8	26	-21	2
O=C1CSC2(CN3CCC2CC3)N1 (stereo unspecified)	0	-27	-4	8	4	-3
C1=C(c2c[nH]c3ccccc23)CCNC1	99*[fluorescence artefact?]	-57	14	-5	-6	12
CCCCCCN=C(C)c1c(O)n(CCCC)c(=O)[nH]c1=O	0	-4	-2	38*	9	6
CCOc1ccc(-n2c(O)c(C=NCCN(CC)CC)c(=O)[nH]c2=O)cc1	8	2	-9	36*	-1	-10
CCCCn1c(O)c(C(CC)=NCc2ccc(F)cc2)c(=O)[nH]c1=O	9	-8	1	31*	23	12
COCCn1cc(C(=O)N2CCC3(CC2)OCCO3)c2c3ccccc3n(C)c2c1=O	0	13	-3	1	-3	-3
Cc1ccccc1-n1c(O)c(C=Nc2ccc(N(C)C)cc2)c(=O)[nH]c1=O	41*	11	-11	13	-12	-5
CCOc1cccc(N2C(=O)CC(=O)NC2=O)c1	15	6	-15	19	-7	17*[fluorescence artefact?]
Cc1cc(C=C2C(=O)N(C)C(=S)N(C)C2=O)c(C)n1C1CCCC1	19	-24	-6	12	2	2
COc1ccc2nc(/N=C/c3c(O)n(-c4cccc(Cl)c4)c(=O)[nH]c3=O)sc2c1	36*	8	-19	9	8	10
N=C(N)c1c(O)n(C2CCCCC2)c(=O)n(C2CCCCC2)c1=O	16	-13	-6	53*	8	5
CN(CC1COc2ccccc2O1)c1nc(-c2cccnc2)nc2ccccc12 (stereo unspecified)	6	-12	-5	70*	6	4
O/N=C1/C(=C\c2ccccc2)N2CCC1CC2	1	15	-9	15	2	-6
O=P(C(=Nc1ccc(Cl)cc1)N1CCOCC1)(N1CCOCC1)N1CCOCC1	3	-5	-11	nt	nt	-2
CCCCn1c(O)c(C=NCCCN(CC)CC)c(=O)[nH]c1=O	9	27	3	46*	5	2
Cc1ccc(CCN2CC(C(=O)N3CCC4(CC3)OCCO4)CC2=O)cc1 (stereo unspecified)	2	-18	-6	3	0	6
CCN(CC)C1=NC(=[N+](CC)CC)c2ccccc21	1	6	-1	10	0	4
CCN(CC)c1ccc(/C=C2/C(=O)NC(=O)N(CC3CCCO3)C2=O)cc1 (stereo unspecified)	89*[fluorescence artefact?]	-17	-6	-4	3	5
SMILES	Rev-RRE block	Plk1 PBD FP	PLK1 inh	PostGolgi ctrl	PostGolgi yeast	EphB4 ephrin blk
CCN(CC)c1ccc(N=Cc2c(O)n(-c3ccc(OC)cc3)c(=O)[nH]c2=O)cc1	72*	-9	-9	0	-6	-1
O=C1CN(C(=O)CN2CCCCC2)C(c2ccccc2)c2cc(Br)ccc2N1 (stereo unspecified)	7	24	-3	0	-3	16*
C=CCn1c(O)c(C=NCCN2CCNCC2)c(=O)[nH]c1=O	9	12	-10	4	6	2
Cc1ccnc(-n2c(C)nc3ccccc3c2=O)c1	nt	nt	nt	5	2	nt
C=CCn1c(O)c(C=NCCN(C)C)c(=O)[nH]c1=O	38*	2	-4	9	4	3
Cc1ccnc(-n2c(-c3ccccc3)nc3ccccc3c2=O)c1	0	-19	-12	34*	0	-5
CN1CCC(N(C)c2nc(-c3ccc([N+](=O)[O-])cc3)nc3ccccc23)CC1	3	-14	-3	-3	-8	-7
CC(=O)c1ccccc1NC(=O)C1C2CCC(O2)C1C(=O)O (stereo unspecified)	4	18	-8	18	-12	2
CN1C(=O)C(=Cc2ccc(N3CCCCCC3)o2)C(=O)N(C)C1=S	124*[fluorescence artefact?]	-190	-11	19	-3	-3
Cc1cccc(N=Cc2c(O)n(-c3ccccc3C)c(=O)[nH]c2=O)c1	14	-26	3	-10	6	2
CCCCn1c(O)c(C(C)=NCc2ccc(F)cc2)c(=O)[nH]c1=O	8	-14	11	11	1	1
CC12CN3CC(C)(CN(C1)C3c1cccs1)C2O (stereo unspecified)	12	18	-6	4	5	1
CCN(CC)c1ccc(N=Cc2c(O)n(-c3ccc(Cl)cc3)c(=O)[nH]c2=O)cc1	31	-4	-10	-6	3	2
Cc1c(/C=C2/CC3C4CC=C5CC(O)CCC5(C)C4CCC3(C)C2=O)cnn1C (stereo unspecified)	-2	-2	-4	nt	nt	0
COc1cc(/C=N/NC(=O)CN2CC(c3ccccc3)CC2=O)ccc1OC(=O)N(C)C (stereo unspecified)	4	-18	-9	-6	-8	1
CCCCn1c(O)c(C=NC2CC3CCC2(C)C3(C)C)c(=O)[nH]c1=O (stereo unspecified)	4	-6	6	63*	5	-5
Cn1c2ccccc2c2c(C(=O)N3CCC4(CC3)OCCO4)cn(C3CCCC3)c(=O)c21	5	-13	-28	4	33*	-2
CCN(CC)c1ccc(N=Cc2c(O)n(CCC3=CCCCC3)c(=O)[nH]c2=O)cc1	42*	-1	-17	7	-1	9
CC/C(=C\C=C\[C@@H]1C=C[C@@H]2CCC[C@H]2[C@@H]1C(=O)c1ccc[nH]1)[C@@H]1O[C@@H]([C@@H](C)C(=O)O)CC[C@@H]1C	0	-2	-8	nt	nt	-2
Cc1ccc2c(c1)CC1(CN2C)C(=O)NC(=O)N(c2cccc(C)c2C)C1=O (stereo unspecified)	-4	-7	-8	2	-8	-5
CCc1cc2c(N3CCN(C)CC3)ncnc2s1	2	15	-8	nt	nt	1
CCOC(=O)C1=C(C)N(C)C2(C)CC1c1ccccc1O2 (stereo unspecified)	-3	24	-7	3	-8	-1
CCCCn1c(O)c(C(CC)=NCCc2ccccc2)c(=O)[nH]c1=O	9	20	-9	55*	24	-6
